# RGS4 act: potentiators or activators of RGS4. HEK293 M3R/inducible RGS4, carbachol calcium flux Fluo4; hits give low values. B-score at 10 µM. 310,000 compounds, 0.92% hits. AID 463111;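 active = B-score of the integrated calcium signal more than 4 SD below the library mean, with starting fluorescence not abnormally high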;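 also: negative B-score means reduced calcium response which marks RGS4 activation or potentiation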
#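 System: HEK293 FlpIn-TREx cells, stable M3R, doxycycline-inducible RGS4. Timing: overnight RGS4 induction, 30 min dye load 37 °C, 20 min compound RT. Also added: carbachol, ECmax concentration. Measured by: Fluo4 fluorescence kinetic imaging of calcium. Evaluation: integrated calcium ratio converted to B score.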
# RGS4 block: inhibitors of human RGS4. AID 463165. 310,000 compounds, 0.45% hits. B-score at 10 µM. HEK293 M3R/RGS4 inducible, Fluo-4 calcium flux; hits give high values; triggered by carbachol at its EC20. P49798;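 active = B-score, a plate-corrected calcium signal, over three deviations above library mean, with baseline fluorescence within five deviations of library mean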;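 also: RGS4 expression induced by doxycycline in cells with stable M3 receptor; B-score is computed from the integrated fluorescence ratio over baseline after carbachol; higher B-score means a larger calcium signal and so more RGS4 inhibition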
# Target sequence (P49798 whole entry, looked up): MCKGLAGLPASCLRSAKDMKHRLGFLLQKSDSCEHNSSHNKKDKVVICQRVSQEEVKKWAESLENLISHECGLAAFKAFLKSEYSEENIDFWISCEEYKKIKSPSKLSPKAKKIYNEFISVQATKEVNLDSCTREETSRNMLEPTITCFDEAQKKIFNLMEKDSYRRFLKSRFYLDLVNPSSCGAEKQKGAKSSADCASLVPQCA
# MrgX1 agonist: agonists of human MrgX1 receptor; B-score at 10 µM; MrgX1-HEK293 cells, Fluo-4 calcium fluorescence, agonist mode; hits give high values; AID 588627; Q96LB2; 310,000 compounds, 0.44% hits;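 active = calcium response B-score plate-corrected fluorescence ratio at least 3 library SD, with starting fluorescence B-score inside 5 SD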
# Target sequence (Q96LB2 whole entry, looked up): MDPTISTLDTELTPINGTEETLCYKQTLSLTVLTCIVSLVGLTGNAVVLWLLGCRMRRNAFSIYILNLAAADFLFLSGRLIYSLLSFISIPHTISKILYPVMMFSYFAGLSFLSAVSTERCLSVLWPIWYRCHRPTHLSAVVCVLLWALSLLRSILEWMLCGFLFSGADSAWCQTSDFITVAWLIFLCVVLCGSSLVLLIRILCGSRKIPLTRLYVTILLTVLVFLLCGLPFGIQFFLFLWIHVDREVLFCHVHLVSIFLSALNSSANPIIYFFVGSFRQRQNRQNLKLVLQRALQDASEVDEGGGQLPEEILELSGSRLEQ
#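 Material – MrgX1-expressing HEK293 cells · Input – 15,000 cells seeded per well · Dosing – compound as first of three additions · Times – overnight seeding, then 1 h dark dye loading · Measured by – kinetic Fluo-4 NW fluorescence of intracellular calcium · Read-out – B-scored fluorescence response ratio · Benchmarks – positive and negative control wells on each plate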
# MrgX1 PAM: allosterically activates human MrgX1 receptor signaling. B-score at 10 µM. Q96LB2. AID 588675. 310,000 compounds, 0.63% hits. MrgX1-HEK293, Fluo-4 calcium flux, FDSS; hits give high values;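 active = plate-corrected calcium response at least 3 library SD above typical, normal starting fluorescence, not activating the receptor alone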;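 also: compound read alongside a low EC10 to EC30 dose of BAM8-22 agonist; peak minus trough fluorescence over baseline measured at the second addition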
# MrgX1 antagonist: blocks BAM8-22 activation of human MrgX1 receptor. MRGX1-HEK293 calcium flux, Fluo-4, BAM8-22 antagonism; hits give low values. B-score at 10 µM. 310,000 compounds, 1.3% hits. AID 588676;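 active = calcium-response B-score plate-corrected more than 3 library SD below zero, starting fluorescence within 5 deviations, no agonist response on first addition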;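 also: peak minus trough fluorescence over baseline after final BAM8-22 challenge near maximal dose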
# MrgX1 ant reconf: confirmation of human MrgX1 receptor antagonists; shares compounds with MrgX1 antagonist; MrgX1-HEK293, BAM8-22 calcium flux, Fluo-4; hits give low values; remaining BAM8-22 calcium response % of control (hits give low values), % at 10 µM; 2,300 compounds, 19% hits; AID 602420;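 active = remaining agonist calcium response no higher than 100% minus 3 SD of agonist-only control wells, with starting fluorescence near control levels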;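 also: agonist BAM8-22 given at a near maximal EC90 to ECmax level; peak minus minimum fluorescence divided by baseline after agonist addition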
# HEK293 Ca flux: counter-screen for MrgX1 antagonists: effect in parental HEK293 cells. AID 624111. fluorescence ratio F(max-min)/F0 at 10 µM. shares compounds with MrgX1 antagonist. 4,000 compounds, 2% hits. Fluo-4 calcium fluorescence, FDSS;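 active = duplicate-averaged calcium fluorescence ratio at least three times the standard deviation of buffer wells, a nonspecific response in parental cells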
# HEK293 Ca counter: counter-screen for MrgX1 allosteric activators: effect in parental HEK293 cells; AID 624114; parental HEK293 calcium flux, Fluo-4 fluorescence ratio; hits give high values; shares compounds with MrgX1 antagonist; fluorescence ratio F(max-min)/F0 at 10 µM; 4,000 compounds, 0.4% hits;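 active = calcium fluorescence ratio, averaged over duplicates, at least 3 SD of the buffer-well ratio, meaning a nonspecific response in receptor-free cells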;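 also: untransfected parental HEK293 lacking MrgX1 used as counterscreen for MrgX1 allosteric activators; fluorescence change taken during the second addition on a kinetic imager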
# HEK293 Ca cntr2: MrgX1 activator counter-screen hit in parental HEK293 cells; Fluo-4 calcium fluorescence (FDSS); hits give high values; shares compounds with MrgX1 antagonist; fluorescence ratio F(max-min)/F0 at 10 µM; AID 624115; 4,000 compounds, 8.7% hits;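 active = calcium fluorescence ratio at least three times the spread of buffer wells, meaning a non-specific response in parental cells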
# Hits are given with their value; i = inactive; nt = no result given. Rows were chosen to be rich in hits. Some 3.5% of all compounds tested hit in one or more screens of this group.
SMILES,RGS4 act,RGS4 block,MrgX1 agonist,MrgX1 PAM,MrgX1 antagonist,MrgX1 ant reconf,HEK293 Ca flux,HEK293 Ca counter,HEK293 Ca cntr2
Cc1ccc(-c2nc3ncccn3c2Nc2ccc3c(c2)OCO3)o1,i,i,i,i,-5.4,i,i,i,i
C/C(CC(=O)Nc1ccc(Cl)cc1Cl)=N\NC(=O)C(=O)N1CCCC1,i,i,i,i,i,nt,nt,nt,nt
CC1CCN(C(=O)c2ccccc2SCC(=O)NCC2CCCCC2)CC1,i,i,i,i,i,nt,nt,nt,nt
COc1ccc(C)cc1NC(=O)Nc1ccncc1,i,i,i,i,i,nt,nt,nt,nt
O=C(c1ccco1)N1CCN(Cc2nnc(-c3ccccc3)o2)CC1,i,i,i,i,i,nt,nt,nt,nt
COc1cc(CNCC2CCCO2)ccc1OCC(N)=O (stereo not drawn),i,i,i,i,i,nt,nt,nt,nt
COc1ccc(NC(=O)C(=O)Nc2cccc3cccnc23)cc1OC,i,i,i,i,i,nt,nt,nt,nt
CC(C)Cc1nnc(NC(=O)C2CCCC2)s1,i,i,i,i,i,nt,nt,nt,nt
CCOC(=O)C1=NN(C(=O)c2ccco2)C2(CC2)C1,i,i,i,i,i,nt,nt,nt,nt
O=C(NCCc1ccccc1)C1CCN(C(=O)NCc2ccccc2)CC1,i,i,i,i,-11,i,i,i,i
CC(=O)Oc1c(-c2ccc(Br)o2)oc2ccccc2c1=O,i,i,i,i,-5.5,i,i,i,i
COc1ccc(CCNC(=O)c2ccc(OCC(=O)N3CCOCC3)c(OC)c2)cc1OC,i,i,i,i,i,nt,nt,nt,nt
Cc1nc2c(ccc3nc(NC(=O)c4ccc5c(c4)OCCO5)sc32)s1,i,i,i,i,-10.3,79.1%,i,i,i
COCCNC(=O)C1(C)C=CC2(CCCCC2)N1C(=O)c1ccccc1 (stereo not drawn),i,i,i,i,i,nt,nt,nt,nt
Cc1cc(C)c(C(=O)OCC(=O)Nc2cccc(S(=O)(=O)N3CCCCC3)c2)c(C)c1,i,i,i,i,-11,i,i,i,i
CN(C(=O)c1ccc2c(c1)SC1=NS(=O)(=O)CCN12)C(c1ccccc1)c1ccccc1,i,i,i,i,i,nt,nt,nt,nt
O=C(CCN1C(=O)/C(=C/c2ccc(F)cc2)SC1=S)N[C@@H](CO)Cc1ccccc1,i,i,i,i,i,nt,nt,nt,nt
O=c1cc(CSc2ccc(Cl)cc2)nc(N2CCCCC2)[nH]1,i,i,i,i,-7.1,i,i,i,i
CCOc1ccccc1Oc1cn[nH]c1-c1ccc(O)cc1O,i,i,i,i,i,nt,nt,nt,nt
N#Cc1ccccc1NC(=O)CN(Cc1ccccc1)Cc1ccccc1,i,i,i,i,i,nt,nt,nt,nt
CC1(C)NC(=O)N(CC(=O)N2CCN(c3cccc(C(F)(F)F)c3)CC2)C1=O,i,i,i,i,-6.48,67.1%,i,i,i
Cc1ccc(C)c2nc3sc(C(=O)N4CCCc5ccccc54)c(N)c3cc12,-7,i,i,i,-5.4,i,i,i,51
c1ccc(-c2csc3ncnc(NCc4ccccn4)c23)cc1,i,i,i,i,-5.6,i,i,i,i
O=C(NCC1CCCN1S(=O)(=O)c1cccs1)c1ccc(Cl)cc1 (stereo not drawn),i,i,i,i,-5.7,i,i,i,i
CCC(CC)c1nnc(NC(=O)c2ccc(N3CCCC3=O)cc2)s1,i,i,i,i,-4.9,i,i,i,i
CCn1ccnc1CN1CCN(CCC(C)C)C(CCO)C1 (stereo not drawn),i,i,i,i,-6.2,i,i,i,i
COc1ccc(NC(=O)CSc2nc(=O)n(CCN(C)C)c3c2CCCC3)cc1OC,i,i,i,i,-5.6,i,i,i,i
CSc1n[nH]c(NC(C)=O)n1,i,i,i,i,i,nt,nt,nt,nt
O=C(O)c1ccc(SCc2ccccc2)nc1,i,i,i,i,i,nt,nt,nt,nt

# Screening data (PubChem BioAssay)
